Measurements: ChEMBL document CHEMBL3352730, “Synthesis and effects on cell viability of flavonols and 3-methyl ether derivatives on human leukemia cells” (Eur J Med Chem, 2014)
Activity calls are given as the source filed them. No cut-off for these calls is given here.

Key:
U-937 [1] = test: Induction of apoptosis in human U937 cells assessed as pro-caspase-9 cleavage by Western blotting method; format: functional, cell-based
Outline: (§1)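 U937 cells exposed to increasing concentrations of the flavonol and harvested at 24 h. Lysates were immunoblotted with antibodies that detect both the pro-caspases and their cleaved forms.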

HL-60 [2] = test: Induction of cell cycle arrest in human HL60 cells assessed as accumulation at subG1 phase at 1 uM after 12 hrs by propidium iodide staining based flow cytometry (reference value: 6.1 +/- 0.5%); format: functional
MOLT-3 = test: Induction of apoptosis in human MOLT3 cells assessed as reduction in pro-caspase-4 level by Western blotting method; format: functional, cell-based
Outline: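 Cells were exposed to a range of compound concentrations and harvested at 24 h. Lysates were immunoblotted for caspase proforms and cleaved forms, and for Bcl-2 family proteins.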

HL-60 [3] = test: Induction of apoptosis in human HL60 cells in presence of JNK/SAPK inhibitor SP600125 after 24 hrs by propidium iodide staining based flow cytometry; format: functional, cell-based
U-937 [4] = test: Induction of cell cycle arrest in human U937 cells assessed as accumulation at G2/M phase at 1 uM after 24 hrs by propidium iodide staining based flow cytometry (reference value: 22.8 +/- 1.6%); format: functional
[5] = Cytotoxicity against human HL60/MX1 cells after 72 hrs by MTT assay; format: functional, cell-based; settings: HL60/MX1, 72 h
Outline: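 MTT colorimetric assay with 72 h continuous exposure. IC50 was fitted per experiment by non-linear regression. Values are means with SE from at least three independent experiments, each run in triplicate.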

U-937 [6] = test: Induction of cell cycle arrest in human U937 cells assessed as accumulation at G2/M phase at 10 uM after 24 hrs by propidium iodide staining based flow cytometry (reference value: 22.8 +/- 1.6%); format: functional
U-937 [7] = test: Induction of cell cycle arrest in human U937 cells assessed as accumulation at subG1 phase at 1 uM after 24 hrs by propidium iodide staining based flow cytometry (reference value: 3.9 +/- 0.8%); format: functional
U-937 [8] = test: Induction of apoptosis in human U937 cells assessed as pro-caspase-7 cleavage by Western blotting method; format: functional, cell-based; outline: as §1
U-937 [9] = test: Cytotoxicity against human U937 cells at 30 uM in presence of 0.5 ug/mL TRAIL incubated simultaneously with drug for 48 hrs by MTT assay; format: functional, cell-based
Outline: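 U937 cells, MTT viability read-out. One arm received TRAIL at 0.5 µg/mL together with compound at 30 µM for 48 h. The other arm had compound for 24 h, then TRAIL for 24 h. Three independent experiments, each in triplicate.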

U-937 [10] = test: Induction of apoptosis in human U937 cells assessed as increase in caspase 9 activity using LEHD-pNA substrate at 10 uM after 24 hrs; format: functional, cell-based
Outline: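 Cells were given 10 µM for 24 h. Lysates were assayed for cleavage of DEVD-pNA (caspase-3/7), IETD-pNA (caspase-8) and LEHD-pNA (caspase-9). Results are expressed as fold over control, from three independent experiments in triplicate.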

HL-60 [11] = test: Induction of apoptosis in human HL60 cells assessed as pro-caspase-8 processing at 3 and 10 uM after 6 to 24 hrs by immunoblotting method; format: functional, cell-based
Outline: (§2)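 Kinetic and dose-response immunoblots. Cells were treated, harvested at the indicated times, and probed with antibodies that detect both procaspase-8/-9 and their cleaved fragments.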

U-937 [12] = test: Induction of cell cycle arrest in human U937 cells assessed as accumulation at G2/M phase at 10 uM after 12 hrs by propidium iodide staining based flow cytometry (reference value: 24.2 +/- 1.2%); format: functional
HL-60 [13] = test: Induction of cell cycle arrest in human HL60 cells assessed as accumulation at G1 phase at 10 uM after 48 hrs by propidium iodide staining based flow cytometry (reference value: 60.4 +/- 0.4%); format: functional
HL-60 [14] = test: Induction of apoptosis in human HL60 cells assessed as pro-caspase-9 processing at 3 and 10 uM after 6 to 24 hrs by immunoblotting method; format: functional, cell-based; outline: as §2
HL-60 [15] = test: Induction of cell cycle arrest in human HL60 cells assessed as accumulation at subG1 phase at 1 uM after 24 hrs by propidium iodide staining based flow cytometry (reference value: 3.4 +/- 0.3%); format: functional
HL-60 [16] = test: Induction of cell cycle arrest in human HL60 cells assessed as accumulation at G1 phase at 1 uM after 24 hrs by propidium iodide staining based flow cytometry (reference value: 53 +/- 1.1%); format: functional
HL-60 [17] = test: Induction of apoptosis in human HL60 cells in presence of 10 uM MEK1/2 inhibitor U0126 after 24 hrs by propidium iodide staining based flow cytometry; format: functional
HL-60 [18] = test: Induction of apoptosis in human HL60 cells assessed as pro-caspase-4 processing by Western blotting method; format: functional, cell-based
HL-60 [19] = test: Induction of cell cycle arrest in human HL60 cells assessed as accumulation at S phase at 3 uM after 24 hrs by propidium iodide staining based flow cytometry (reference value: 17.9 +/- 0.6%); format: functional
U-937 [20] = test: Induction of cell cycle arrest in human U937 cells assessed as accumulation at G1 phase at 1 uM after 12 hrs by propidium iodide staining based flow cytometry (reference value: 45.8 +/- 0.8%); format: functional
HL-60 [21] = test: Induction of apoptosis in human HL60 cells at 30 uM after 24 hrs by propidium iodide staining based flow cytometry (reference value: 3.8 +/- 0.6%); format: functional
U-937 [22] = test: Induction of cell cycle arrest in human U937 cells assessed as accumulation at G1 phase at 3 uM after 48 hrs by propidium iodide staining based flow cytometry (reference value: 51.9 +/- 0.9%); format: functional
U-937 [23] = test: Induction of cell cycle arrest in human U937 cells assessed as accumulation at G2/M phase at 10 uM after 48 hrs by propidium iodide staining based flow cytometry (reference value: 19.1 +/- 1.1%); format: functional
HL-60 [24] = test: Induction of cell cycle arrest in human HL60 cells assessed as accumulation at G2/M phase at 10 uM after 48 hrs by propidium iodide staining based flow cytometry (reference value: 17.9 +/- 0.7%); format: functional
U-937 [25] = test: Increase in TRAIL expression in human U937 cells at 10 30 uM after 24 hrs by immunoblotting method; format: functional, cell-based
Outline: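 HL-60 and U937 cells were treated with increasing concentrations for 24 h. Lysates were immunoblotted for TRAIL, DR4 and DR5.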

U-937 [26] = test: Induction of cell cycle arrest in human U937 cells assessed as accumulation at subG1 phase at 3 uM after 24 hrs by propidium iodide staining based flow cytometry (reference value: 3.9 +/- 0.8%); format: functional
HL-60 [27] = test: Induction of cell cycle arrest in human HL60 cells assessed as accumulation at G2/M phase at 3 uM after 12 hrs by propidium iodide staining based flow cytometry (reference value: 18.5 +/- 0.5%); format: functional
HL-60 [28] = test: Induction of apoptosis in human HL60 cells in presence of 10 uM MEK1/2 inhibitor PD98059 after 24 hrs by propidium iodide staining based flow cytometry; format: functional
HL-60 [29] = test: Induction of cell cycle arrest in human HL60 cells assessed as accumulation at S phase at 3 uM after 48 hrs by propidium iodide staining based flow cytometry (reference value: 15.3 +/- 0.1%); format: functional

SMILES: O=c1c(O)c(-c2ccc(Br)cc2)oc2ccccc12
- Activity (U-937 [1]): Active
- Activity (HL-60 [2]): 5.6%
- Activity (MOLT-3): Active
- Activity (HL-60 [3]): Active
- Activity (U-937 [4]): 25.2%
- IC50 [5]: 6.5 µM
- Activity (U-937 [6]): 18.7%
- Activity (U-937 [7]): 3.7%
- Activity (U-937 [8]): Active
- Activity (U-937 [9]): Active
- Activity (U-937 [10]): Active
- Activity (HL-60 [11]): Active
- Activity (U-937 [12]): 19.6%
- Activity (HL-60 [13]): 18.4%
- Activity (HL-60 [14]): Active
- Activity (HL-60 [15]): 4.1%
- Activity (HL-60 [16]): 49.5%
- fold change (FC) (HL-60 [17]): 2
- Activity (HL-60 [18]): Active
- Activity (HL-60 [19]): 17.6%
- Activity (U-937 [20]): 45.8%
- Activity (HL-60 [21]): 51.8%
- Activity (U-937 [22]): 38.5%
- Activity (U-937 [23]): 7%
- Activity (HL-60 [24]): 5.5%
- Activity (U-937 [25]): Active
- Activity (U-937 [26]): 5.5%
- Activity (HL-60 [27]): 18.2%
- fold change (FC) (HL-60 [28]): 2
- Activity (HL-60 [29]): 22.1%
